# Active and inactive are the calls of the source. The calls are words filed in the database; no cut-off is given here.
# How the values were obtained:
# [1] = target: T1, Growth hormone secretagogue receptor type 1 (Homo sapiens, UniProt Q92847); assay: Agonist activity at human GHS-R1a expressed in HEK293T cells after 45 mins by HTRF-based IP3 turnover assay; assay type: functional, cell-based, HEK-293T; settings: for Emax: HEK-293T
# [2] = target: T1, Growth hormone secretagogue receptor type 1; assay: Competitive binding affinity to human SNAP-tagged GHS-R1a expressed in HEK293T cells incubated at 4 degC for 3 hrs or at room temperature for 1 hr by Tag-lite assay; assay type: cell-based, HEK-293T
# Procedure, shortened: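 Tag-lite binding measured by FRET between terbium cryptate attached to SNAP-tag-fused GHS-R1a and a red fluorescent high-affinity ghrelin ligand. Ki obtained from the fluorescent binding data.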
# [3] = target: T1, Growth hormone secretagogue receptor type 1; assay: Inverse agonist activity at human GHS-R1a expressed in HEK293T cells after 45 mins by HTRF-based IP3 turnover assay; assay type: functional, cell-based, HEK-293T; settings: for Emax: HEK-293T
# [4] = target: T1, Growth hormone secretagogue receptor type 1; assay: Displacement of [125I]-His9-ghrelin from human GHS-R1a transfected in pig LLC PK-1 cell membranes after 60 mins by gamma counting method
# Procedure, shortened: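 Competition binding on membranes from LLC PK-1 cells transfected with GHS-R1a, using 0.3 nM ¹²⁵I-His9-ghrelin against increasing compound concentrations. Ki derived from the binding curves.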
# [5] = target: T1, Growth hormone secretagogue receptor type 1; assay: Antagonist activity at human GHS-R1a transfected in CHO cells assessed as inhibition of ghrelin-induced intracellular calcium mobilization measured over 60 secs by fluo-4AM dye-based fluorometric method; assay type: functional, cell-based
# [6] = target: T1, Growth hormone secretagogue receptor type 1; assay: Antagonist activity at human GHS-R1a transfected in mouse LTK cells after 6 hrs by CRE/luciferase reporter gene assay in presence of ghrelin and rolipram; assay type: functional, cell-based
# Procedure, shortened: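 Mouse LTK- cells stably carrying a CMV minimal promoter–3×CRE–luciferase construct, incubated 6 h with rolipram, saturating ghrelin and varied compound concentrations. Cells were then lysed and luminescence read. IC50 fitted from the curves.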
# [7] = target: T1, Growth hormone secretagogue receptor type 1; assay: Partial agonist activity at human GHS-R1a expressed in HEK293T cells at 10^-5 M after 45 mins by HTRF-based IP3 turnover assay; assay type: functional, cell-based; settings: HEK-293T
# [8] = target: T1, Growth hormone secretagogue receptor type 1; assay: Antagonist activity at human GHS-R1a expressed in HEK293T cells assessed as inhibition of ghrelin-induced stimulation at 10^-5 M after 45 mins by HTRF-based IP3 turnover assay; assay type: functional, cell-based; settings: HEK-293T
# [9] = target: T1, Growth hormone secretagogue receptor type 1; assay: Antagonist activity at human GHS-R1a expressed in HEK293T cells assessed as inhibition of ghrelin-induced stimulation after 45 mins by HTRF-based IP3 turnover assay; assay type: functional, cell-based; settings: HEK-293T
# T1 sequence (Q92847 whole entry): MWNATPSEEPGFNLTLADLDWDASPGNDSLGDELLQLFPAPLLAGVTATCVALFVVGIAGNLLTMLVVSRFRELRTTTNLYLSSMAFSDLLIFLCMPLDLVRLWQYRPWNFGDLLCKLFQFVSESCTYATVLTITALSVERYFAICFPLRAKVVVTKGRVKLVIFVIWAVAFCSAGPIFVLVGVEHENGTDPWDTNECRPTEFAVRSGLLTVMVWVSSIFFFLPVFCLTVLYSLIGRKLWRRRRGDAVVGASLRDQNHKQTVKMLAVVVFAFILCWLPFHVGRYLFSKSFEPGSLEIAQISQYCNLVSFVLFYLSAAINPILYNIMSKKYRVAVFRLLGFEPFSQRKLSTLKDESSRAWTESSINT
Ki [2] [µM],Ki [4] [µM],IC50 [5] [µM],IC50 [6] [µM],Compound,further results
0.21,,,,COc1ccc(Cn2c([C@@H](Cc3c[nH]c4ccccc34)NC(=O)C(CC(C)C)C(=O)N[C@@H](CC(C)C)C(N)=O)nnc2[C@@H](Cc2c[nH]c3ccccc23)NC(=O)[C@@H](N)CCCCN)cc1 (mixture of isomers),EC50 [1]: 0.17 µM; Emax [1]: 60%
0.255,,,,CC(C)C[C@H](NC(=O)[C@H](CC(C)C)NC(=O)[C@@H](Cc1c[nH]c2ccccc12)NC(=O)[C@H](Cc1ccccc1)NC(=O)[C@@H](Cc1c[nH]c2ccccc12)NC(=O)[C@@H](N)CCCCN)C(N)=O,EC50 [3]: 0.1 µM; Emax [3]: -55%
,> 1,> 1,> 1,COc1ccc(Cn2c([C@H](Cc3ccccc3)NC(C)=O)nnc2[C@@H](Cc2c[nH]c3ccccc23)NC(=O)C(C)(C)N)cc1,
,0.046,0.09,0.07,COc1ccc(Cn2c([C@@H](Cc3ccccc3)NC(C)=O)nnc2[C@@H](Cc2c[nH]c3ccccc23)NC(=O)C(C)(C)N)cc1,
0.0025,,,,COc1ccc(Cn2c([C@@H](Cc3c[nH]c4ccccc34)NC(C)=O)nnc2[C@@H](Cc2c[nH]c3ccccc23)NC(=O)[C@@H](N)CCCCN)cc1,EC50 [1]: 0.004 µM; Emax [1]: 89%
,> 1,> 1,> 1,COc1ccc(Cn2c([C@H](Cc3c[nH]c4ccccc34)NC(C)=O)nnc2[C@@H](Cc2c[nH]c3ccccc23)NC(=O)C(C)(C)N)cc1,
0.002,,,,"COc1ccc(Cn2c(C(Cc3c[nH]c4ccccc34)NC(=O)C3CCNCC3)nnc2[C@@H](Cc2c[nH]c3ccccc23)NC(=O)C(CC(C)C)NC(=O)C(CC(C)C)NC(C)=O)cc1 (single isomer, unassigned)",EC50 [1]: 0.0044 µM; Emax [1]: 108%
0.03,,,,COc1ccc(Cn2c([C@@H](Cc3c[nH]c4ccccc34)NC(=O)[C@H](CC(C)C)NC(=O)[C@H](CC(C)C)NC(C)=O)nnc2[C@@H](Cc2c[nH]c3ccccc23)NC(=O)C(C)(C)N)cc1,EC50 [1]: 0.0008 µM; Emax [1]: 80%
0.008,,,,COc1ccc(Cn2c([C@@H](Cc3c[nH]c4ccccc34)NC=O)nnc2[C@@H](Cc2c[nH]c3ccccc23)NC(=O)[C@@H](N)CCCCN)cc1,EC50 [1]: 0.01 µM; Emax [1]: 89%
,0.046,0.033,0.06,COc1ccc(Cn2c([C@@H](Cc3c[nH]c4ccccc34)NC=O)nnc2[C@@H](Cc2c[nH]c3ccccc23)NC(=O)C(C)(C)N)cc1,
,0.009,0.003,0.002,COc1ccc(Cn2c([C@@H](Cc3c[nH]c4ccccc34)NC(C)=O)nnc2[C@@H](Cc2c[nH]c3ccccc23)NC(=O)c2ccccn2)cc1,
,0.059,0.043,0.113,COc1ccc(Cn2c([C@@H](Cc3ccccc3)NC=O)nnc2[C@@H](Cc2c[nH]c3ccccc23)NC(=O)C(C)(C)N)cc1,
,0.0008,0.002,0.008,COc1ccc(Cn2c([C@@H](Cc3ccccc3)NC(C)=O)nnc2[C@@H](Cc2c[nH]c3ccccc23)NC(=O)CO)cc1,Activity [7]: Active; inhibition [8]: Active
0.22,,,,COC(=O)[C@H](CC(C)C)NC(=O)C(CC(C)C)C(=O)N[C@H](Cc1c[nH]c2ccccc12)c1nnc([C@@H](Cc2c[nH]c3ccccc23)NC(=O)[C@@H](N)CCCCN)n1Cc1ccc(OC)cc1 (stereo not given in full),EC50 [1]: 0.082 µM; Emax [1]: 82%
,0.062,0.19,0.1,COc1ccc(Cn2c([C@H](Cc3c[nH]c4ccccc34)NC(C)=O)nnc2[C@@H](Cc2c[nH]c3ccccc23)NC(=O)c2ccccn2)cc1,
,0.154,1.2,0.41,COc1ccc(Cn2c([C@H](Cc3c[nH]c4ccccc34)NC=O)nnc2[C@@H](Cc2c[nH]c3ccccc23)NC(=O)c2ccccn2)cc1,
,0.012,,0.022,COc1ccc(Cn2c([C@@H](Cc3c[nH]c4ccccc34)NC(C)=O)nnc2[C@@H](Cc2c[nH]c3ccccc23)NC(=O)C(C)(C)N)cc1,

Ki [2] [µM],Ki [4] [µM],IC50 [5] [µM],IC50 [6] [µM],Compound,further results
0.05,,,,COc1ccc(Cn2c([C@H](Cc3c[nH]c4ccccc34)NC(=O)[C@H]3CNCCO3)nnc2[C@@H](Cc2c[nH]c3ccccc23)NC(=O)[C@@H](CC(C)C)NC(=O)[C@@H](CC(C)C)NC(C)=O)cc1 (stereo in doubt),EC50 [1]: 0.06 µM; Emax [1]: 75%
0.017,,,,COC(=O)C(CC(C)C)C(=O)N[C@H](Cc1c[nH]c2ccccc12)c1nnc([C@@H](Cc2c[nH]c3ccccc23)NC(=O)[C@@H](N)CCCCN)n1Cc1ccc(OC)cc1 (mixture of isomers),EC50 [1]: 0.02 µM; Emax [1]: 81%
,0.018,0.004,0.007,COc1ccc(Cn2c([C@H](N)Cc3ccccc3)nnc2[C@@H](Cc2c[nH]c3ccccc23)NC(=O)c2ccccn2)cc1,
,0.062,0.15,0.32,COc1ccc(Cn2c([C@@H](N)Cc3ccccc3)nnc2[C@@H](Cc2c[nH]c3ccccc23)NC(=O)c2ccccn2)cc1,
0.003,,,,COc1ccc(Cn2c([C@@H](Cc3c[nH]c4ccccc34)NC(=O)[C@H](CC(C)C)NC(=O)[C@H](CC(C)C)NC(C)=O)nnc2[C@@H](Cc2c[nH]c3ccccc23)NC(=O)C(C)(C)O)cc1,EC50 [1]: 0.074 µM; Emax [1]: 75%
0.11,,,,COc1ccc(Cn2c([C@@H](Cc3c[nH]c4ccccc34)NC(=O)[C@H](CC(C)C)NC(=O)[C@H](CC(C)C)NC(C)=O)nnc2[C@@H](Cc2c[nH]c3ccccc23)NC(=O)[C@@H](N)CCCCN)cc1,EC50 [3]: 0.07 µM; Emax [3]: -37%
,0.008,0.003,0.008,COc1ccc(Cn2c([C@@H](Cc3ccccc3)NC=O)nnc2[C@@H](Cc2c[nH]c3ccccc23)NC(=O)c2ccccn2)cc1,Activity [7]: Active
,0.002,0.003,0.009,COc1ccc(Cn2c([C@@H](Cc3ccccc3)NC(C)=O)nnc2[C@@H](Cc2c[nH]c3ccccc23)NC(=O)[C@@H]2CNCCO2)cc1,Activity [7]: Active
,> 1,> 1,> 1,COc1ccc(Cn2c([C@@H](N)Cc3c[nH]c4ccccc34)nnc2[C@@H](Cc2c[nH]c3ccccc23)NC(=O)C(C)(C)N)cc1,
,0.009,0.004,0.003,COc1ccc(Cn2c([C@@H](Cc3ccccc3)NC(C)=O)nnc2[C@@H](Cc2c[nH]c3ccccc23)NC(=O)C2=CCCCO2)cc1,Activity [7]: Active
,0.131,0.09,0.13,COc1ccc(Cn2c([C@H](N)Cc3c[nH]c4ccccc34)nnc2[C@@H](Cc2c[nH]c3ccccc23)NC(=O)C(C)(C)N)cc1,
0.003,,,,COc1ccc(Cn2c([C@@H](Cc3c[nH]c4ccccc34)NC(=O)CO)nnc2[C@@H](Cc2c[nH]c3ccccc23)NC(=O)[C@H](CC(C)C)NC(=O)[C@H](CC(C)C)NC(C)=O)cc1,Emax [9]: 0%
,0.004,0.002,0.002,COc1ccc(Cn2c([C@@H](Cc3ccccc3)NC(C)=O)nnc2[C@@H](Cc2c[nH]c3ccccc23)NC(=O)c2ncccc2F)cc1,Activity [7]: Active
,0.154,0.135,0.115,COc1ccc(Cn2c([C@H](N)Cc3ccccc3)nnc2[C@@H](Cc2c[nH]c3ccccc23)NC(=O)C(C)(C)N)cc1,
,0.011,0.004,0.004,COc1ccc(Cn2c([C@@H](Cc3ccccc3)NC(C)=O)nnc2[C@@H](Cc2c[nH]c3ccccc23)NC(=O)c2cc(F)cc(F)n2)cc1,Activity [7]: Active
,> 1,> 1,> 1,COc1ccc(Cn2c([C@@H](N)Cc3ccccc3)nnc2[C@@H](Cc2c[nH]c3ccccc23)NC(=O)C(C)(C)N)cc1,
,,,,COc1ccc(Cn2c([C@@H](Cc3ccccc3)NC(C)=O)nnc2[C@@H](Cc2c[nH]c3ccccc23)NC(=O)c2ccccn2)cc1,Activity [7]: Active

# Reference: ChEMBL document CHEMBL3797137, “New ligands of the ghrelin receptor based on the 1,2,4-triazole scaffold by introduction of a second chiral center” (Bioorg Med Chem Lett, 2016)
